Data reported in paper PMC9070660 (RSC Advances, 2019).

Tests used:
SKOV3 cells = test: MTT cell viability assay, SKOV3; assay type: cell-based, human
Procedure, shortened: (§1)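 Culture: SKOV3 in RPMI-1640 with 10% FBS and penicillin-streptomycin at 37 °C, 5% CO2; OVCAR3 and IOSE80 in DMEM. Cells seeded at 1 × 10^4 per well, grown 24 h, then exposed to a range of test compound concentrations for 48 h. MTT (2 mg mL−1 stock) added, […]; formazan dissolved in DMSO; A490 read. IC50 calculated; SI = IC50 IOSE80/IC50 cancer line; three separate experiments.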

OVCAR3 cells = test: MTT cell viability assay, OVCAR3; assay type: cell-based, human
Procedure, shortened: as §1

IOSE80 cells = test: MTT cell viability assay, normal ovarian epithelial cells IOSE80; assay type: cell-based; conditions: Homo sapiens, IOSE80, 48 h, read-out: IC50 (cell viability) IOSE80
Procedure, shortened: as §1

IC50 (SKOV3 cells; Homo sapiens, SK-OV-3, 48 h, read-out: IC50 (cell viability) SKOV3): 430 ± 30 nM | IC50 (OVCAR3 cells; Homo sapiens, OVCAR-3, 48 h, read-out: IC50 (cell viability) OVCAR3): 380 ± 40 nM
Structure (SMILES): CC(=O)O[C@H]1C(=O)[C@@]2(C)[C@H]([C@H](OC(=O)c3ccccc3)[C@]3(O)C[C@H](OC(=O)[C@H](O)[C@@H](NC(=O)c4ccccc4)c4ccccc4)C(C)=C1C3(C)C)[C@]1(OC(C)=O)CO[C@@H]1C[C@@H]2O [Paclitaxel]
SI (selectivity index) SKOV3 (SKOV3 cells; IC50 IOSE80 cell line/IC50 SKOV3): 4.0 | SI (selectivity index) OVCAR3 (OVCAR3 cells; IC50 IOSE80 cell line/IC50 OVCAR3): 4.5 | IC50 (IOSE80 cells): 1700 ± 100 nM
